The target in test [1] is T1, Beta-2 adrenergic receptor (Homo sapiens, UniProt P07550). Put plainly: Agonist activity at human beta2-AR expressed in CHOK1 cells co-expressing Galpha15 at 100 uM measured after 21 secs to 120 secs by Calcium-4 dye based FLIPR assay relative to 1 uM isoproterenol. The class given is functional, cell-based. The method, boiled down:
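CHO-K1/Gα15 cells stably expressing β2-AR, grown in Ham's F12 with 10% FBS, hygromycin B and zeocin. Plated at 1.5 × 10^4 cells/well, 18 h, then loaded with FLIPR Calcium 4 dye for 1 h at 37 °C and 15 min at room temperature. Compounds from DMSO stocks diluted in HBSS/20 mM HEPES pH 7.4, added at 21 s. Read 120 s; stimulation ratio = (ΔRFU − background) relative to isoproterenol.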
Target sequence in this assay (P07550 whole entry, looked up): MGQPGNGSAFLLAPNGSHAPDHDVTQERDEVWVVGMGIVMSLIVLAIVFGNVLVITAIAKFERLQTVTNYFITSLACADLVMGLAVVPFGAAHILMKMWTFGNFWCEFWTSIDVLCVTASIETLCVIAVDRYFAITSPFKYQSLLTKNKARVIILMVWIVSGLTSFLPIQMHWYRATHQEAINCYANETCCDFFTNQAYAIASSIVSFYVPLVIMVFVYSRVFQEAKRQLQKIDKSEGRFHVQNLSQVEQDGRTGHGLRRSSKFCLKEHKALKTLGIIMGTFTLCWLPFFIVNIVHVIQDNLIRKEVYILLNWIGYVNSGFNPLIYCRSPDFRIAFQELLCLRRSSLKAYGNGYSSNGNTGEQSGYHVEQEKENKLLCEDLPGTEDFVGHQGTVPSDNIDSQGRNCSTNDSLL

The target in test [2] is T1, Beta-2 adrenergic receptor. Kind of test: Agonist activity at human beta2-AR expressed in CHOK1 cells co-expressing Galpha15 measured after 21 secs to 120 secs by Calcium-4 dye based FLIPR assay. The class given is functional, cell-based.
Target sequence in this assay (P07550 whole entry): as the sequence (P07550 whole entry, looked up) above
The next test concerns RAW264.7. Put plainly: cells. The following applies: Mus musculus, RAW264.7, 24 h.

What is called EC50 is the concentration that produces a half-maximal response. On to `Oc1cc2c(cc1O)C(c1ccco1)=NCC2`, for which the Activity in test [1] stood at 91.8%. For the same molecule, the EC50 stood at 5.1 µM in test [2] and 18.1 µM in the test on RAW264.7.
In the case of `CCOC(=O)CC[C@@H]1NCCc2cc(O)c(O)cc21`, the Activity in test [1] was found to be 42%. The EC50 with RAW264.7 was found to be 36.3 µM.
On the same counts, the results for `O=C1CC[C@H]2c3cc(O)c(O)cc3CCN12` are 70.2% and 35.4 µM.
`O=C(NO)c1ccc(O)c(O)c1`: in the test on RAW264.7, a half-maximal effect (EC50) was put at 82.4 µM.
As to `O=C1c2cc(O)c(O)cc2CCn2cccc21`, the Activity in test [1] is -11.5%. The response in the test on RAW264.7 was half-maximal at 225 µM (EC50).
Turning to `C[C@@H]1NCCc2cc(O)c(O)cc21`, the Activity in test [1] was found to be 35.5%. Moreover, the EC50 in the test with RAW264.7 was found to be 58.7 µM.
On the same counts, the results for `NCCc1ccc(O)c(O)c1` [DOPAMINE] are 86.4% and 18 µM.
On the same counts, the results for `NCCc1ccc(O)c(O)c1S(=O)(=O)O` are 39.3% and 310 µM.
Consider `CC(C)C[C@H]1NCCc2cc(O)c(O)cc21`, for which the Activity in test [1] was 70.9%. In the test with RAW264.7, the EC50 amounted to 498 µM.
Consider `Oc1cc2c(cc1O)[C@@H](Cc1ccccc1)NCC2`, for which the Activity in test [1] was 90.8%. The EC50 is 0.0879 µM in test [2] and 107 µM in the test with RAW264.7.
With `CC1=NCCc2cc(O)c(O)cc21`, in test [1], the Activity is 37.7%. This molecule registered an EC50 with RAW264.7 of 209 µM.
On the same counts, the results for `O=C1NCCc2cc(O)c(O)cc21` are 0.5% and 126 µM.
For `Oc1cc2c(cc1O)CCN=C2`, in that order: 41.1% and 248 µM.
On the same counts, the results for `OCc1ccc(C2=NCCc3cc(O)c(O)cc32)o1` are 70.6% and 203 µM.
`Oc1cc2c(cc1O)CC[N+](Cc1ccco1)=C2`: the Activity in test [1] was 11.4%. The EC50 in the test on RAW264.7 is 87.9 µM.

The values above are taken from ChEMBL document CHEMBL4251680, “Catecholic Isoquinolines from Portulaca oleracea and Their Anti-inflammatory and β2-Adrenergic Receptor Agonist Activity” (J Nat Prod, 2018).
